For 32 compounds, IC50 and Ratio IC50 results are on record in ChEMBL document CHEMBL2380260, “Structure-activity relationship of N,N'-disubstituted pyrimidinetriones as Ca(V)1.3 calcium channel-selective antagonists for Parkinson's disease” (J Med Chem, 2013).

As a reminder, the IC50 is the concentration that inhibits the measured activity by half.

The target in test [1] is Voltage-dependent L-type calcium channel subunit alpha-1C (Oryctolagus cuniculus, UniProt P15381). As to the kind of experiment: Antagonist activity at rabbit CaV1.2alpha1C transfected in HEK293 cells by FLIPR assay. The format is cell-based. The method, boiled down:
(§1)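 HEK293 cells stably expressing the L-type channel (rat CaV1.3 α1D with all alternative splice sites, or rabbit CaV1.2 α1C), each co-expressed with rat β3 and α2δ-1 subunits. Cells plated at 4 × 10⁴ cells/well and cultured in DMEM with 10% FBS for 4 days. Calcium influx read by Fluo-8 no-wash dye fluorescence on FLIPR Tetra. IC50 from triplicate percent-inhibition data fitted to a one-site sigmoidal model.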

Test [2] is described as follows: Selectivity ratio of IC50 for rabbit CaV1.2alpha1C to IC50 for rat CaV1.3alpha1D. The method, boiled down:
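Selectivity is defined as […] the ratio of the CaV1.2 IC50 to the CaV1.3 IC50. Both IC50s come from the Fluo-8 FLIPR calcium influx assay in stably transfected HEK293 cells, each run in triplicate and fitted to a one-site sigmoidal model.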

Test [3] addresses Voltage-dependent L-type calcium channel subunit alpha-1D (Rattus norvegicus, UniProt P27732). Briefly: Antagonist activity at rat CaV1.3alpha1D transfected in HEK293 cells by FLIPR assay. The test is classed as cell-based. The method, boiled down: as §1

Voltage-dependent L-type calcium channel subunit alpha-1C, sequence (P15381 whole entry, canonical isoform): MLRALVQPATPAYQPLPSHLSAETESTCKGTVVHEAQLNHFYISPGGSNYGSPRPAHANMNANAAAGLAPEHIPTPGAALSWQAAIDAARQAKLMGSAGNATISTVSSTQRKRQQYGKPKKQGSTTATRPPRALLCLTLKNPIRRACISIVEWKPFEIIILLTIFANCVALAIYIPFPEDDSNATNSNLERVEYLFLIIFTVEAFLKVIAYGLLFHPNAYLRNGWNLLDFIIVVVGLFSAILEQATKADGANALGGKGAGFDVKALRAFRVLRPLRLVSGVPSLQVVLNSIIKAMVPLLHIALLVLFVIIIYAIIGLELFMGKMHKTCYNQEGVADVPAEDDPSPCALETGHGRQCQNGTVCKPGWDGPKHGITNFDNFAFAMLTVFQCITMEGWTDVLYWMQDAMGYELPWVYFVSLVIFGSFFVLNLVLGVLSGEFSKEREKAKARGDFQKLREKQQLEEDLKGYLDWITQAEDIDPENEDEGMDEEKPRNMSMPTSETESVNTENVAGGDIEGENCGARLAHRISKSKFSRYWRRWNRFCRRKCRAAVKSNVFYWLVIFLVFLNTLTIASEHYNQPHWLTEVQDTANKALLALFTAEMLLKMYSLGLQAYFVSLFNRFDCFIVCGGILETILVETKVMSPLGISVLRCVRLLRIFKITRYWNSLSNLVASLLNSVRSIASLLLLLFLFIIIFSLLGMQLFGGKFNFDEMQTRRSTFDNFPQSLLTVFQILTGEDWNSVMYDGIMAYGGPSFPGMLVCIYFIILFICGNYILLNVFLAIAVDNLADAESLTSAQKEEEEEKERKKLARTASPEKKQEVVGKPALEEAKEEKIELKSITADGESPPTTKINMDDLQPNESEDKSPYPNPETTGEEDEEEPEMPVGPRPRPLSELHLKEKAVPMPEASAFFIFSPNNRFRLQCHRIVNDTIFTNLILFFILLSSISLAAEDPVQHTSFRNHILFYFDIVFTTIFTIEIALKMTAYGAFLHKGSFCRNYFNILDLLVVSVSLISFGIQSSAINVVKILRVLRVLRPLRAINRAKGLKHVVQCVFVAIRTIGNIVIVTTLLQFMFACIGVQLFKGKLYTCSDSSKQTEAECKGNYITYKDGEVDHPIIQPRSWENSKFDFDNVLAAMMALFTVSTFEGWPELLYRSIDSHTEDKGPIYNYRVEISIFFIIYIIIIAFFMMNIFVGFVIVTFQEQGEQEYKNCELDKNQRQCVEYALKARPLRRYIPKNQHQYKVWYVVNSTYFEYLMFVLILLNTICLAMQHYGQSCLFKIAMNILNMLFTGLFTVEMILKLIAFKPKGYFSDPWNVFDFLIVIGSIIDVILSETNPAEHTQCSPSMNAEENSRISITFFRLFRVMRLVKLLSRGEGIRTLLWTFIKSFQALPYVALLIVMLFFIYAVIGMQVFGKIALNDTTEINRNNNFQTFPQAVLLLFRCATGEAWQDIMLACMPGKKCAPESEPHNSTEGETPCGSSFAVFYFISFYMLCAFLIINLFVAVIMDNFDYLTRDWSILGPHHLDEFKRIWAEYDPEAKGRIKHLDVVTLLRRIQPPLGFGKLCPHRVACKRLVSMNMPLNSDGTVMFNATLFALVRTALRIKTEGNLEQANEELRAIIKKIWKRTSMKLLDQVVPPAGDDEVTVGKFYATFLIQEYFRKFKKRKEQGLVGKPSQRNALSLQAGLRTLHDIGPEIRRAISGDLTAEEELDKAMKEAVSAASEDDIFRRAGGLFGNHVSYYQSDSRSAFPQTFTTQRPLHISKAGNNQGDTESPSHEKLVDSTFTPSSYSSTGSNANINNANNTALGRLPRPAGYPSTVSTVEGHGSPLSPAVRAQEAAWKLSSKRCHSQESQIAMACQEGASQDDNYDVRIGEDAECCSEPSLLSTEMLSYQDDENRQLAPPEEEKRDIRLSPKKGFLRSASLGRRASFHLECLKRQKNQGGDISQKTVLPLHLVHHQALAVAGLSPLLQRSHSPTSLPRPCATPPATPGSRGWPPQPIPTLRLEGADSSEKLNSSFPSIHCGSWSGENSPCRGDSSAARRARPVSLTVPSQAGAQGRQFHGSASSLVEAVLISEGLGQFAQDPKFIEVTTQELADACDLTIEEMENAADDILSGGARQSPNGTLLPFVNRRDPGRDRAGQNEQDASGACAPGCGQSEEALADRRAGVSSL
Voltage-dependent L-type calcium channel subunit alpha-1D, sequence (P27732 whole entry): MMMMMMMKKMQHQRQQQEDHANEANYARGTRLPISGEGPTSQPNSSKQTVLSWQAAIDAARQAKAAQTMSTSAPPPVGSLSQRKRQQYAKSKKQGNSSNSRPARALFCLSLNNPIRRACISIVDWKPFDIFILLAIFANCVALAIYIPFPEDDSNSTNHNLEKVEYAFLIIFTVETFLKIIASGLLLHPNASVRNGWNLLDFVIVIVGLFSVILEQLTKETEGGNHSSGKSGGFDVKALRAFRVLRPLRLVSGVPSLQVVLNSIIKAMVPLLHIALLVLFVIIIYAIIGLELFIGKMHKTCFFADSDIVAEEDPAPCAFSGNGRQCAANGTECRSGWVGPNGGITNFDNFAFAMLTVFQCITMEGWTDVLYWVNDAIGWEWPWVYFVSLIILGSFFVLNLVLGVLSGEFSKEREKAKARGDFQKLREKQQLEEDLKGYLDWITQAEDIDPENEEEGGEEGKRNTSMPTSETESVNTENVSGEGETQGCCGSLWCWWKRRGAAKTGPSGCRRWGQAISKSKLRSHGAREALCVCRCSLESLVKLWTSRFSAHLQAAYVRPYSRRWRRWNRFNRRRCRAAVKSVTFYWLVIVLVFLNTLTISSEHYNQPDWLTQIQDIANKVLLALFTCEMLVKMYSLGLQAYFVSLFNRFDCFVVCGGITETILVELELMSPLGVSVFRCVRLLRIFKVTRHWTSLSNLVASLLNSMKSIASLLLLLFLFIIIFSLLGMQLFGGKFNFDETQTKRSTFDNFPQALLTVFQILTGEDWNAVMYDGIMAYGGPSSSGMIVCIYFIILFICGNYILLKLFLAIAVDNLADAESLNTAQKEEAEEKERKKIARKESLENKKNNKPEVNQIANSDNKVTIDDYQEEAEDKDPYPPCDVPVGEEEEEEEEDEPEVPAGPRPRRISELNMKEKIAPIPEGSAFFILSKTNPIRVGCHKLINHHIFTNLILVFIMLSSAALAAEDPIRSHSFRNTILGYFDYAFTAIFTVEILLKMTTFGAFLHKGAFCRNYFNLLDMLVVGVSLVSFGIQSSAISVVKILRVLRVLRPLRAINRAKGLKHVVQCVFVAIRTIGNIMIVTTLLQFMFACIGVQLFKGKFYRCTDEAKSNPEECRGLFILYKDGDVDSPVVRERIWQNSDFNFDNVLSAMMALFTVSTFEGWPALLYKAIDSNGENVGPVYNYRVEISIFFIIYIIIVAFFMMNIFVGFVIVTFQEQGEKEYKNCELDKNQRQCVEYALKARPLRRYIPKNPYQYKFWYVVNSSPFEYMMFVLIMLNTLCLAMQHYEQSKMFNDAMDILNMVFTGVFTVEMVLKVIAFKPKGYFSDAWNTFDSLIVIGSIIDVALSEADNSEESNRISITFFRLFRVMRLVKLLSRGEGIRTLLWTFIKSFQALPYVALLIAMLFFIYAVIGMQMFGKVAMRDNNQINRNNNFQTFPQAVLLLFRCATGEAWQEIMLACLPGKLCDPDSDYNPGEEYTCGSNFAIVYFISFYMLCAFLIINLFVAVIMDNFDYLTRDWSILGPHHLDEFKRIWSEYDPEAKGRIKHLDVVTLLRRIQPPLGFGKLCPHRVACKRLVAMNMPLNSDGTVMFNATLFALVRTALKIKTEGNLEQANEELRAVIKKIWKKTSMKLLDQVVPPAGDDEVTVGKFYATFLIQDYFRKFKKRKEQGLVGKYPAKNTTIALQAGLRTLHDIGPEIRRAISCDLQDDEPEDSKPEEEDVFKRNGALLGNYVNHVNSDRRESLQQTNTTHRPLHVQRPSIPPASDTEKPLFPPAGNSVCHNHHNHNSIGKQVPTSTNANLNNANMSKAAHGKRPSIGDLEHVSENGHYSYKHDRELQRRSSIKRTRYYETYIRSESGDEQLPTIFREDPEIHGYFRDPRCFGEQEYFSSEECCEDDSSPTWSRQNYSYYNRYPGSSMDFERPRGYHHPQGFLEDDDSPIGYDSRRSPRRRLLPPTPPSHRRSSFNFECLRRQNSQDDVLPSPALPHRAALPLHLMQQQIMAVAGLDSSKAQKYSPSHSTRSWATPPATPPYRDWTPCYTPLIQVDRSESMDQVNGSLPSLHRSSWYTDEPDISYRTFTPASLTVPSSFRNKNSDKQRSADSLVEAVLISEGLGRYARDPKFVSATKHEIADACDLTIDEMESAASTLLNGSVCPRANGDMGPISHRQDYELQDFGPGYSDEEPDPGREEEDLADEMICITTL

Consider `O=C(OCCc1cccc(F)c1)[C@H]1CC[C@@H](N2C(=O)CC(=O)N(CCc3cccc(Cl)c3)C2=O)C1`, for which the IC50 in test [1] amounted to 6.7 µM; in test [3] it was 9.7 µM. Also, the Ratio IC50 in test [2] was found to be 0.7.
Turning to `CC(=O)O[C@@H]1CCC[C@@H]1N1C(=O)CC(=O)N(CCc2cccc(Cl)c2)C1=O`, the figures for the IC50 in test [1] and in test [3] were 23.4 µM and 38.6 µM, respectively. Besides, the Ratio IC50 in test [2] worked out at 0.6.
Take `COc1ccc(CCN(C)CCCC(C#N)(c2ccc(OC)c(OC)c2)C(C)C)cc1OC` (stereo not given): the Ratio IC50 in test [2] was less than 2.
As to `O=C1CC(=O)N(C2CCCC2)C(=O)N1CC(c1ccccc1)c1ccccc1`, the IC50 in test [1] worked out at 8.1 µM; in test [3], 5.2 µM. Besides, the Ratio IC50 in test [2] was found to be 1.6.
On the same counts, the results for `O=C1CC(=O)N(C2CCCC2)C(=O)N1CCc1ccc(Cl)c(Cl)c1` are 3.4 µM, 1.2 µM and 2.7.
Take `CC1(C)CCC[C@@H]1N1C(=O)CC(=O)N(CCc2cccc(Cl)c2)C1=O`: the results for the half-inhibitory concentration (IC50) in test [1] and in test [3] were 3.5 µM and 2.1 µM, respectively. In addition, the Ratio IC50 in test [2] was 1.6.
In the case of `O=C1CC(=O)N([C@@H]2C[C@@H]3CC[C@H]2C3)C(=O)N1CCc1ccc(Cl)cc1`, the IC50 in test [1] worked out at 54 µM; in test [3], 1.9 µM. In test [2], the Ratio IC50 was determined as 11.
For `CC(C)(CN1C(=O)CC(=O)N(C2CCCC2)C1=O)c1cccc(Cl)c1` the same measures were 12.6 µM, 2.4 µM and 4.9.
In the case of `COC(=O)C1=C(C)NC(C)=C(C(=O)OC(C)C)C1c1cccc2nonc12` (stereo not given), the Ratio IC50 in test [2] was less than 2.
For the compound `CC(CN1C(=O)CC(=O)N(C2CC3CCC2C3)C1=O)c1cccc(Cl)c1` (mixture of isomers), the IC50 in test [1] stood at 5.1 µM; in test [3], 2.4 µM. Moreover, the Ratio IC50 in test [2] worked out at 2.1.
For `C[C@H](C1CCCCC1)N1C(=O)CC(=O)N(CCc2ccc(Cl)cc2)C1=O` the same measures were greater than 100 µM, 8.1 µM and greater than 12.
As to `O=C1CC(=O)N([C@@H]2C[C@@H]3CC[C@H]2C3)C(=O)N1CCc1cccc(Cl)c1`, the values for the IC50 in test [1] and in test [3] were greater than 100 µM and 2 µM, respectively. Moreover, the Ratio IC50 in test [2] was greater than 50.
On to `O=C1CC(=O)N(C2CCCC2)C(=O)N1CCc1ccc(OCc2ccccc2)cc1`, for which the IC50 in test [1] was 18.7 µM; in test [3] it was 34.1 µM. Also, the Ratio IC50 in test [2] is 0.5.
With `O=C1CC(=O)N([C@H]2C[C@H]3CC[C@@H]2C3)C(=O)N1CCc1cccc(Cl)c1`, the half-inhibitory concentration (IC50) was greater than 100 µM in test [1] and 3.5 µM in test [3]. For the same compound, the Ratio IC50 in test [2] is greater than 29.
With `CC1(C)CCC[C@H]1N1C(=O)CC(=O)N(CCc2cccc(Cl)c2)C1=O`, the IC50 in test [1] came to 4.7 µM; in test [3], 2.5 µM. In addition, the Ratio IC50 in test [2] came out at 1.9.
As for `COc1ccc([C@@H]2Sc3ccccc3N(CCN(C)C)C(=O)[C@@H]2OC(C)=O)cc1`, the Ratio IC50 in test [2] was less than 2.
In the case of `COC(=O)C1=C(C)NC(=S)N(C(=O)OC(C)C)C1c1cccc([N+](=O)[O-])c1` (stereo not given), the Ratio IC50 in test [2] was less than 2.
On to `C[C@@H](C1CCCCC1)N1C(=O)CC(=O)N(CCc2ccc(Cl)cc2)C1=O`, for which the results for the IC50 in test [1] and in test [3] were greater than 100 µM and 8.3 µM, respectively. In addition, the Ratio IC50 in test [2] is greater than 12.
As to `C[C@H]1CCC[C@H]1N1C(=O)CC(=O)N(CCc2cccc(Cl)c2)C1=O`, the IC50 in test [1] stood at 9.3 µM; in test [3] it was 7.3 µM. Besides, in test [2], the Ratio IC50 was found to be 1.3.
With `O=C1CC(=O)N(C2CCCC2)C(=O)N1CCCc1ccccc1`, the figures for the IC50 in test [1] and in test [3] were 21.9 µM and 7.6 µM, respectively. Besides, the Ratio IC50 in test [2] stood at 2.9.
Regarding `CC(C)OC(=O)[C@H]1CC[C@@H](N2C(=O)CC(=O)N(CCc3cccc(Cl)c3)C2=O)C1`, the values for the IC50 in test [1] and in test [3] were 8.5 µM and 10.4 µM, respectively.
In the case of `O=C(OCc1ccccc1)N1CC[C@H](N2C(=O)CC(=O)N(CCc3cccc(Cl)c3)C2=O)C1`, the IC50 is 33.9 µM in test [1] and 50.3 µM in test [3].
As for `O=C1CC(=O)N(C2CC3CCC2C3)C(=O)N1CCc1ccc(Cl)cc1` (mixture of isomers), the figures for the IC50 in test [1] and in test [3] were 50 µM and 5.6 µM, respectively. In test [2], the Ratio IC50 stood at 8.9.
Turning to `CC(CN1C(=O)CC(=O)N(C2CC3CCC2C3)C1=O)c1ccc(Cl)cc1` (racemic), the figures for the IC50 in test [1] and in test [3] were 8 µM and 3.4 µM, respectively.
On to `O=C1CC(=O)N(C[C@H]2CCCO2)C(=O)N1CCc1cccc(Cl)c1`, for which the IC50 is 41 µM in test [1] and greater than 100 µM in test [3].
On the same counts, the results for `C[C@H]1CCCC[C@H]1N1C(=O)CC(=O)N(CCc2cccc(Cl)c2)C1=O` are 3.7 µM and 3.7 µM.
`C[C@@H]1[C@@H](N2C(=O)CC(=O)N(CCc3cccc(Cl)c3)C2=O)C[C@H]2C[C@@H]1C2(C)C`: the IC50 in test [1] and in test [3] was greater than 100 µM throughout.
In the case of `CC1(C)CCC(N2C(=O)CC(=O)N(CCc3cccc(Cl)c3)C2=O)C1` (stereo not given), the figures for the IC50 in test [1] and in test [3] were 43 µM and 5.6 µM, respectively.
In the case of `C[C@H]1CCC[C@@H]1N1C(=O)CC(=O)N(CCc2cccc(Cl)c2)C1=O` (racemic), the IC50 in test [1] was found to be 21 µM; in test [3] it was 11 µM. The Ratio IC50 in test [2] is 1.8.
Take `C[C@H]1[C@H](N2C(=O)CC(=O)N(CCc3ccc(Cl)cc3)C2=O)C[C@@H]2C[C@H]1C2(C)C`: the results for the IC50 in test [1] and in test [3] were greater than 100 µM and 18 µM, respectively.
For the compound `C[C@@H]1CCC[C@@H]1N1C(=O)CC(=O)N(CCc2cccc(Cl)c2)C1=O`, the IC50 in test [1] came to 13 µM; in test [3], 5.5 µM. Also, in test [2], the Ratio IC50 is 2.3.
Turning to `O=C1CC(=O)N(C2CCCC2)C(=O)N1CCc1cc(C(F)(F)F)cc(C(F)(F)F)c1`, the IC50 worked out at 2.6 µM in test [1] and 1.4 µM in test [3]. Besides, the Ratio IC50 in test [2] was 1.8.
